Measured values from ChEMBL document CHEMBL3045708, “Potential antagonistic effects of nine natural fatty acids against Meloidogyne incognita” (2012).

Assays:
Format in all cases: functional
[1] = test system: Meloidogyne incognita; experiment: Nematicidal activity against second-stage juvenile of Meloidogyne incognita (root-knot nematode) assessed as mortality at 25 degC at 1000 umol/L after 24 hr Rvb = 1.47 to 2.51%)
[2] = test system: Meloidogyne incognita; experiment: Nematicidal activity against second-stage juvenile of Meloidogyne incognita (root-knot nematode) assessed as mortality at 25 degC at 1000 umol/L after 12 hr (reference value: 1.79 to 3.30%)
[3] = test system: Meloidogyne incognita; experiment: Nematicidal activity against second-stage juvenile of Meloidogyne incognita (root-knot nematode) assessed as mortality at 25 degC at 100 umol/L after 24 hr (reference value: 1.47 to 2.51%)
[4] = test system: Meloidogyne incognita; experiment: Nematicidal activity against second-stage juvenile of Meloidogyne incognita (root-knot nematode) assessed as mortality at 25 degC at 100 umol/L after 12 hr (reference value: 1.79 to 3.30%)
[5] = test system: Meloidogyne incognita; experiment: Nematicidal activity against Meloidogyne incognita (root-knot nematode) assessed as cumulative percentage of egg hatching at 25 degC at 2000 umol/L on day 21 (SDW control = 44.87 +/- 3.93%)
Procedure, shortened: (§1)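 Eggs (500 in 1 mL suspension) held on a 1 cm sieve of 35 μm pore, set in the center well of a 24-well plate. About 2 mL of fatty acid solution (final 100, 1000 or 2000 μmol/L) was added, reaching only the sieve bottom. The fatty acid was dissolved in acetone/Tween-80/DMSO medium and diluted with sterile distilled water. SDW and medium served as controls. One treatment per plate, six replicates, parafilm-sealed, 25 °C. Hatched J2s were counted and the solution renewed on days 3, 7, 14 and 21; values are cumulative % hatch as mean ± SE.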

[6] = test system: Meloidogyne incognita; experiment: Nematicidal activity against Meloidogyne incognita (root-knot nematode) assessed as cumulative percentage of egg hatching at 25 degC at 1000 umol/L on day 21 (SDW control = 44.87 +/- 3.93%); procedure, shortened: as §1
[7] = test system: Meloidogyne incognita; experiment: Nematicidal activity against Meloidogyne incognita (root-knot nematode) assessed as cumulative percentage of egg hatching at 25 degC at 100 umol/L on day 21 (SDW control = 44.87 +/- 3.93%); procedure, shortened: as §1
[8] = test system: Meloidogyne incognita; experiment: Nematicidal activity against Meloidogyne incognita (root-knot nematode) assessed as cumulative percentage of egg hatching at 25 degC at 2000 umol/L on day 14 (SDW control = 35.77 +/- 4.48%); procedure, shortened: as §1
[9] = test system: Meloidogyne incognita; experiment: Nematicidal activity against Meloidogyne incognita (root-knot nematode) assessed as cumulative percentage of egg hatching at 25 degC at 1000 umol/L on day 14 (SDW control = 35.77 +/- 4.48%); procedure, shortened: as §1
[10] = test system: Meloidogyne incognita; experiment: Nematicidal activity against Meloidogyne incognita (root-knot nematode) assessed as cumulative percentage of egg hatching at 25 degC at 100 umol/L on day 14 (SDW control = 35.77 +/- 4.48%); procedure, shortened: as §1
[11] = test system: Meloidogyne incognita; experiment: Nematicidal activity against Meloidogyne incognita (root-knot nematode) assessed as cumulative percentage of egg hatching at 25 degC at 2000 umol/L on day 7 (SDW control = 12.63 +/- 3.84%); procedure, shortened: as §1
[12] = test system: Meloidogyne incognita; experiment: Nematicidal activity against Meloidogyne incognita (root-knot nematode) assessed as cumulative percentage of egg hatching at 25 degC at 1000 umol/L on day 7 (SDW control = 12.63 +/- 3.84%); procedure, shortened: as §1
[13] = test system: Meloidogyne incognita; experiment: Nematicidal activity against Meloidogyne incognita (root-knot nematode) assessed as cumulative percentage of egg hatching at 25 degC at 100 umol/L on day 7 (SDW control = 12.63 +/- 3.84%); procedure, shortened: as §1
[14] = test system: Meloidogyne incognita; experiment: Nematicidal activity against Meloidogyne incognita (root-knot nematode) assessed as cumulative percentage of egg hatching at 25 degC at 2000 umol/L on day 3 (SDW control = 0.57 +/- 0.37%); procedure, shortened: as §1
[15] = test system: Meloidogyne incognita; experiment: Nematicidal activity against Meloidogyne incognita (root-knot nematode) assessed as cumulative percentage of egg hatching at 25 degC at 1000 umol/L on day 3 (SDW control = 0.57 +/- 0.37%); procedure, shortened: as §1
[16] = test system: Meloidogyne incognita; experiment: Nematicidal activity against Meloidogyne incognita (root-knot nematode) root-knot nematodes assessed as cumulative percentage of egg hatching at 25 degC at 100 umol/L on day 3 (SDW control = 0.57 +/- 0.37%); procedure, shortened: as §1
[17] = test system: Meloidogyne incognita; experiment: Nematicidal activity against second-stage juvenile of Meloidogyne incognita (root-knot nematode) assessed as mortality at 25 degC at 2000 umol/L after 24 hr Rvb = 1.47 to 2.51%)
[18] = test system: Meloidogyne incognita; experiment: Nematicidal activity against second-stage juvenile of Meloidogyne incognita (root-knot nematode) assessed as mortality at 25 degC at 2000 umol/L after 12 hr (reference value: 1.79 to 3.30%)

Row | Compound | mortality at 1000 µM [1] | mortality at 1000 µM [2] | mortality at 100 µM [3] | mortality at 100 µM [4] | Activity [5] | Activity [6] | Activity [7] | Activity [8] | Activity [9] | Activity [10] | Activity [11] | Activity [12] | Activity [13] | Activity [14] | Activity [15] | Activity [16] | mortality at 2000 µM [17] | mortality at 2000 µM [18]
1 | CCCCCCCCCCCC(=O)O [DODECANOATE] | 2.46% | 21.3% | 15.8% | 1.22% | 20.77% | 24.17% | 27.1% | 17.47% | 20.37% | 20.1% | 7.57% | 12.7% | 4.73% | 1.6% | 3.67% | 0.5% | 41.3% | 38%
2 | CCCC(=O)O [BUTYRIC ACID] | 2.34% | 3.34% | 2.91% | 2.55% | 14.13% | 21.47% | 20.37% | 8.17% | 17.17% | 13.9% | 4.47% | 7.87% | 6.7% | 0.67% | 2% | 1.6% | 3.28% | 3.23%
3 | CCCCCCCCCC(=O)O [DECANOIC ACID] | 1.63% | 16.9% | 5.16% | 2.01% | 7.1% | 16.4% | 25.93% | 4.8% | 11.5% | 19.57% | 2.07% | 4.77% | 4.73% | 0.23% | 0.97% | 0.43% | 61% | 25.2%
4 | CCCCC/C=C\C/C=C\CCCCCCCC(=O)O [LINOLEIC ACID] | 3.3% | 4.72% | 3.72% | 3.12% | 11.33% | 29.47% | 37.97% | 5.87% | 20.43% | 29.8% | 2.3% | 6.6% | 6.17% | 0.33% | 0.13% | 0.33% | 5.1% | 3.41%
5 | CCCCCCCCCCCCCCCC(=O)O [PALMITIC ACID] | 3.03% | 6.71% | 3.36% | 3.33% | 20.17% | 13.4% | 22.3% | 17.23% | 9.53% | 15.07% | 6.63% | 2.8% | 5.73% | 0.7% | 0.23% | 1.13% | 4.91% | 5.44%
6 | CCCCCCCCCCCCCC(=O)O [MYRISTIC ACID] | 1.57% | 2.29% | 2.46% | 1.31% | 20% | 23.97% | 27.67% | 12% | 12.93% | 18.4% | 1.53% | 1.47% | 8.87% | 0.27% | 0.37% | 1.8% | 3.76% | 2.11%
7 | CCCCCCCC/C=C\CCCCCCCC(=O)O [OLEIC ACID] | 2.42% | 4.52% | 3.54% | 3.54% | 21.8% | 25.57% | 24.93% | 16.53% | 18.53% | 16.6% | 7.47% | 6.03% | 6.07% | 1.23% | 0.67% | 1.47% | 4.58% | 4.49%
8 | CCCCCC(=O)O [HEXANOATE] | 2.29% | 1.09% | 1.5% | 0.39% | 19.67% | 21.2% | 15.97% | 14.4% | 16.67% | 9.57% | 6.4% | 7.67% | 2.97% | 0.8% | 2.77% | 0.87% | 4.44% | 2.02%
9 | CCCCCCCC(=O)O [OCTANOIC ACID] | 1.08% | 65.6% | 40.5% | 1.65% | 15.07% | 21% | 30.93% | 13.07% | 16.87% | 23.63% | – | 9.03% | 8.6% | 0.73% | 2.6% | 2.3% | 56.4% | 49.9%
